A selection: hits, their analogues and other compounds. The true share with any hit is near 1.1%.
NR2E3 ag-1: activates human NR2E3 receptor | CHO-S Gal4-NCOR/VP16-NR2E3 two-hybrid, luciferase | AID 602229 | hit rate 0.35% among 360,000 | inhibition of corepressor binding, % at 3.98 µM | Q9Y5X4;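 active = inhibition above the mean of all tested compounds plus 3 SD, cut at about 70% in these data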;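 also: 0% = DMSO with NR2E3 transfected cells and 100% = cells lacking NR2E3 construct; higher means lower luciferase signal from less NR2E3 corepressor binding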
MT1-MMP act inh: blocks activation of human MT1-MMP | P50281 | HT1080 RFP-PRO-GFP cells, GFP/RFP ratio fluorescence, overnight; percent of plate control window, DMSO zero | AID 651647 | hit rate 0.061% among 360,000 | GFP/RFP ratio change, % at 20 µM;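 active = GFP/RFP ratio change of at least 30% with cell ATP level not reduced by more than half and red fluorescence within 50% of control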
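Assay system: HT1080 RFP-PRO-GFP cells. Benchmarks: DMSO vehicle wells and RFP-L50D-GFP reporter cell wells. Times: overnight cell settling, then overnight compound exposure, 37 °C, 5% CO2. Compound: 20 µM single dose, 1% DMSO. Read-out basis: GFP/RFP fluorescence ratio.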
core dimer inh: HCV core protein dimerization inhibition. TR-FRET GST/Flag-core106 dimerization, 1536-well. hit rate 0.33% among 300,000. inhibition, % at 5 µM;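 active = inhibition above the mean of all tested compounds plus 3 SD, set per screening campaign, cut at about 45% in these data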
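Assay system – GST-tagged and Flag-tagged HCV core protein residues 1-106 · Quantity – core106 proteins, GST 13.5 nM and Flag 17 nM · Benchmarks – unlabelled core106 and no-GST-core106 wells · Read-out basis – percent inhibition of core106 dimerization signal · Detection – time-resolved FRET, ex 340 nm, em 617 and 671 nm · Schedule – 4 h at 22.5 °C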
Vif imaging: blocks HIV Vif function | HEK293T cells, Vif self-association by quenched fluorescence, imaging, 24 h | inhibition, % at 7.49 µM | hit rate 0.35% among 340,000; in the data active = inhibition above about 50%, passing the limit was not always enough
DAGLB inh: blocks human DAGLB lipase activity. AID 504411. hit rate 0.059% among 340,000. inhibition, % at 5.17 µM. HEK293T DAGLB membrane lysate, EnzChek fluorogenic substrate; in the data active = inhibition above about 34%;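 also: 0% = enzyme with vehicle and 100% = wells lacking enzyme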
Target sequence (Q8NCG7 whole entry, looked up): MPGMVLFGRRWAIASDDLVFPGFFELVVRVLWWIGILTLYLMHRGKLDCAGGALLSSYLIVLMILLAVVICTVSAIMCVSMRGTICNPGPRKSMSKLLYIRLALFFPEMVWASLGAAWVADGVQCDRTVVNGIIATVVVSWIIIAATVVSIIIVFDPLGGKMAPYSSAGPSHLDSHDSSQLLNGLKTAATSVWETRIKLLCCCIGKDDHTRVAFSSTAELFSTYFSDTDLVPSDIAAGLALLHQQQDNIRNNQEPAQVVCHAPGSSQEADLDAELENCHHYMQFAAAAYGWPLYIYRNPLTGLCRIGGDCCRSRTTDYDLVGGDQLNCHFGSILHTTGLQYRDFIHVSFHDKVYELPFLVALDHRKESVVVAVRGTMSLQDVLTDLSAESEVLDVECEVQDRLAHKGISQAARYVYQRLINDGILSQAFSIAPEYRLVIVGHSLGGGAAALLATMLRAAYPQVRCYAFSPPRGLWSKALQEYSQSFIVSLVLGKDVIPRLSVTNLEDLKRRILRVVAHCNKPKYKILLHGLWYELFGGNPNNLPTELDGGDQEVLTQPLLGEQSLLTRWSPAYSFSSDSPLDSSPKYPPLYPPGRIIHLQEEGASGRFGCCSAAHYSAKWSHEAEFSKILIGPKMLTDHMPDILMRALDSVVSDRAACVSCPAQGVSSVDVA
NR2E3 ag-2: activates human photoreceptor nuclear receptor NR2E3. Q9Y5X4. GST-NR2E3/biotin-RetCOR TR-FRET, 1536-well. inhibition of corepressor binding, % at 4.78 µM. hit rate 0.12% among 320,000. AID 2300;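 active = percent inhibition above the cutoff of mean plus 3 SD of all tested compounds, set per screening campaign, cut at about 20% in these data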;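 also: 0% = DMSO wells and 100% = biotin wells as full block of FRET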
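System: GST-tagged NR2E3 plus biotinylated RetCOR corepressor; Buffer or medium: pH 7.5 Tris-based buffer; Probe or stimulus: RetCOR corepressor, biotinylated, 7 nM; Doses: compound at 4.8 µM, single dose; Schedule: 5 h incubation at 4 °C; Technique: time-resolved FRET; Evaluation: percent inhibition of TR-FRET ratio; Replication: one well per compound, singlicate testing.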
* = called active by the depositor; . = no result given; + = active, no number.

SMILES | NR2E3 ag-1 | MT1-MMP act inh | core dimer inh | Vif imaging | DAGLB inh | NR2E3 ag-2
COc1ccccc1N1CCN(C(=O)CCCCCn2c(=S)[nH]c3cc4c(cc3c2=O)OCO4)CC1 | -0.9 | 3.0 | . | 63.6* | 8.2 | .
COc1cccc(NC(=O)c2sc3nc4n(c(=O)c3c2C)CCC4)c1 | -50.2 | 3.9 | -7.1 | 11.6 | 1.7 | 1.0
CCc1ccc(C2C(C#N)=C(N)SC(N)=C2C#N)cc1 | 10.7 | -268.9 | 31.4 | 3.4 | -0.4 | 17.0
Cc1ccc(S(=O)(=O)/C(C#N)=C/c2c(N3CC(C)OC(C)C3)nc3ccccn3c2=O)cc1 (stereo unspecified) | -10.1 | 1.9 | 11.7 | 67.3* | 1.8 | 4.2
COc1ccccc1CN(C)C(=O)c1cccc(S(=O)(=O)N2CCCc3ccccc32)c1 | -34.6 | -4.9 | . | -8.1 | -6.0 | 0.1
Cc1nn(C)c(C)c1/C=C/C(=O)O | 9.2 | -2.2 | -4.2 | 9.0 | -1.7 | -4.4
COCCNC(=O)c1nn2c(C(F)(F)F)cc(-c3ccccc3)nc2c1Cl | -18.4 | -2.1 | 8.2 | 105.9* | 0.2 | 0.6
Cc1cc(C(=O)NCc2ccco2)c2ccccc2n1 | -17.2 | -4.9 | 4.3 | -2.5 | 5.3 | 3.9
O=C(N/N=C/c1ccc([N+](=O)[O-])o1)c1cn(-c2ccccc2)nc1-c1ccc(Cl)cc1 | 0.4 | 6.1 | 46.1* | -17.9 | 1.0 | 3.1
COc1ccc(OCCN2CCC(C(=O)NC(c3ccccn3)c3ccccc3OC)CC2)cc1 (stereo unspecified) | -11.2 | 3.5 | . | 50.9* | . | .
Nc1nc2c(ncn2C2C[C@H](O)[C@@H](CO)O2)c(=O)[nH]1 (stereo partly specified) | 2.4 | -0.1 | 1.2 | -7.9 | -1.6 | 4.0
Cc1cccc2c(N=Nc3ccc(S(=O)(=O)Nc4ccc(Cl)cc4)cc3[N+](=O)[O-])c(O)[nH]c12 | -5.4 | 15.5 | 49.1* | -0.8 | 3.7 | 3.3
COc1ccc(C(=O)/C=C/Nc2cccc(C)n2)cc1OC | -148.8 | 0.9 | 7.2 | 60.5* | -0.3 | 0.6
COc1ccc(NC(=O)c2sc(=O)n(Cc3ccccc3C#N)c2C)cc1OC | 20.1 | -5.5 | . | -6.2 | . | .
COc1ccc(OCC(=O)N/N=C(\C)CC(=O)Nc2cccc([N+](=O)[O-])c2)cc1 | -2.4 | 5.3 | 0.3 | 5.5 | -0.1 | 0.8
O=S1(=O)CC(c2ccccc2)=NN=C(c2ccccc2)C1 | -113.5 | 3.6 | . | 0.0 | -5.8 | .
CCOC(=O)CN(Cc1ccccc1)C(=O)OC(C)(C)C | . | . | 2.9 | . | . | 1.4
CC1CCN(S(=O)(=O)c2ccc([N+](=O)[O-])cc2)CC1 | -21.8 | -2.7 | -6.0 | 8.5 | -4.7 | -2.8
CN(C)c1ccc(/C=C/C(=O)c2ccc3c(c2)OCO3)cc1 | -46.0 | -120.8 | . | + | -83.8 | 3.9
COc1ccc(-c2ccc(CN3C(C)C(=O)N(Cc4cn(CCC5OCCO5)nn4)CCS3(=O)=O)cc2)cc1OC (stereo unspecified) | -19.7 | -1.0 | . | -4.5 | -0.8 | .
Cc1ccc(SCCC(=O)N(C)CC(=O)Nc2c(C)cccc2C)cc1 | 11.0 | -0.5 | 1.1 | . | -0.3 | -0.7
COc1ccc([C@H]2CC(=O)C=C(c3cccc4c3Oc3ccccc3S4)C2)cc1OC | 8.2 | -8.7 | . | -12.4 | -0.4 | 5.3
O=C(CSc1nnnn1-c1ccccc1)NC(=O)NCc1ccco1 | 1.6 | 0.1 | 60.1* | 3.9 | -3.8 | 2.1
CC(=O)Nc1cc(OC(C)=O)c2nonc2c1OC(C)=O | 12.6 | -3.1 | 1.5 | -4.0 | -21.5 | 39.0*
O=C(Nc1ncc2c(n1)CC(c1ccco1)CC2=O)c1ccccc1 (stereo unspecified) | -40.4 | 4.9 | -3.4 | 7.9 | -1.7 | -0.9
SMILES | NR2E3 ag-1 | MT1-MMP act inh | core dimer inh | Vif imaging | DAGLB inh | NR2E3 ag-2
S=c1[nH]ncn2c1cc1oc3ccccc3c12 | -41.5 | 1.4 | 64.2* | 6.0 | -0.5 | -137.4
Cc1ccc(/C=N/c2sc3c(c2C#N)CCC3)s1 | -0.2 | 3.7 | 13.0 | 53.4* | 3.6 | 1.8
O=C(Cn1c(=O)n(Cc2ccco2)c(=O)c2c3c(sc21)CCCCC3)Nc1ccccc1 | -4.7 | -1.5 | 56.2* | . | 6.9 | -2.9
Cc1ccccc1C(=O)NNC(=O)C(=O)N1CCCCC1 | -4.2 | -2.1 | -2.8 | 0.1 | -2.7 | 1.7
CC1CCN(c2ccc3c(c2)S(=O)(=O)c2cccc(C(=O)NC4CCCCC4)c2C3=O)CC1 | 8.4 | -104.9 | . | 50.7* | -5.1 | 0.8
OC[C@@H]1CN(Cc2ccccc2)C[C@H](n2cnc3c(NCc4ccco4)ncnc32)O1 | 10.2 | 0.1 | . | -2.0 | . | .
COc1cccc2c1C(=O)c1c(O)c3c(c(O)c1C2=O)C[C@@](O)(C(=O)CO)C[C@@H]3O[C@H]1C[C@H](N)[C@@H](O)[C@H](C)O1 | -28.1 | 6.8 | -22.5 | 27.4 | -4.7 | -1.9
Cc1cc(C(=O)NCC(=O)O)c(C)o1 | 6.3 | 2.1 | -7.6 | 115.0* | -0.5 | -2.0
COc1cc(/C=N/NC(=Nc2ccc(C)cc2)c2nc3ccccc3s2)ccc1O | 90.8* | -12.2 | 9.6 | -3.1 | 0.7 | 1.7
CCC(C)NC(=O)Cn1c(=O)n(-c2ccccc2)c(=O)c2ccc(C(=O)NCc3ccco3)cc21 (stereo unspecified) | -24.4 | 2.8 | 1.1 | 60.7* | 5.5 | 4.3
COc1ccc(-c2cc(C(F)(F)F)nc(S(=O)(=O)CCCC(=O)Nc3cc(C)on3)n2)cc1OC | -29.1 | -6.5 | . | 88.6* | 0.6 | .
C[C@H]1[C@@H](Cc2cc(Cl)cc(Cl)c2)N(c2ccccc2)c2ccccc2CN1Cc1ccccc1 | . | -7.2 | . | . | . | .
Cc1cc(C)n(Cc2ccc(C(=O)O)cc2)n1 | -13.2 | 3.5 | -3.3 | 6.0 | -2.5 | 1.2
O=c1c2ccc(F)cc2sn1-c1ccccc1 | -20.3 | 16.5 | . | -8.8 | 2.2 | .
Cc1ccc(NC(=S)NNc2ncc(C(F)(F)F)cc2Cl)cc1 | 12.6 | 1.3 | -2.0 | -13.1 | -3.8 | 0.1
O=C(CC(NC(=O)C(F)(F)F)c1ccccc1)Nc1nnc(CCc2ccccc2)s1 (stereo unspecified) | -1.4 | 5.7 | 14.4 | 2.4 | 6.1 | 3.4
Cc1ccc(-n2c(C)cc(/C=N/NC(=O)Cn3c4ccccc4c(=O)c4ccccc43)c2C)cc1 | -44.1 | -7.0 | 67.8* | 5.8 | -2.8 | 2.9
Cc1ccc(C(=O)N2CCN(c3ccc(NC(=S)NC(=O)Cc4ccccc4)cc3)CC2)cc1 | 72.0* | 2.5 | 17.6 | -9.1 | -3.3 | 1.4

Bioassay records deposited in PubChem BioAssay by several laboratories.
